This is a sample that favours compounds with a hit; in the whole collection about 2% have one here.
DNMT1 inh – inhibitors of human DNMT1. P26358. DNMT1 molecular beacon, Hinp1I cleavage, fluorescence. inhibition (reported as % activation of signal), % at 10 µM. 360,000 tested, 0.83% active. AID 588458; in the data active means inhibition above about 50%
STEP block – blocks human striatal-enriched tyrosine phosphatase. recombinant STEP, OMFP fluorogenic substrate, fluorescence. 360,000 tested, 0.25% active. inhibition, % at 20 µM;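 active means inhibition at 20 µM, scaled per plate between control wells, above about 37%, limit read from the data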;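 further: 0% = DMSO with enzyme and substrate and 100% = substrate only without enzyme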
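Test system: STEP tyrosine phosphatase / Reagent: OMFP at 25 µM / Doses: 20 µM, 1% DMSO / Read-out: percent inhibition scaled to no-enzyme and uninhibited-enzyme controls, plate-pattern corrected / Detection: FITC-channel fluorescence of OMFP product / Medium: Bis-Tris buffer pH 6.0, 2.5 mM DTT, 0.005% Tween 20 / Schedule: 20 min at room temperature, dark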
CSN inh – inhibitors of human CSN-mediated cullin deneddylation; Purified CSN, SCF-Nedd8-OG deneddylation, fluorescence polarization; inhibition, % at 12.5 µM; 360,000 tested, 0.38% active; AID 651999;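 active means pattern-corrected inhibition above about 35%, with an unprinted fluorescence ratio check between 0.5 and 1.5, limit read from the data, passing the limit was not always enough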;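 further: 0% = enzyme with substrate and 100% = substrate without enzyme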
Target sequence (Q92905 whole entry, looked up, one chain of several): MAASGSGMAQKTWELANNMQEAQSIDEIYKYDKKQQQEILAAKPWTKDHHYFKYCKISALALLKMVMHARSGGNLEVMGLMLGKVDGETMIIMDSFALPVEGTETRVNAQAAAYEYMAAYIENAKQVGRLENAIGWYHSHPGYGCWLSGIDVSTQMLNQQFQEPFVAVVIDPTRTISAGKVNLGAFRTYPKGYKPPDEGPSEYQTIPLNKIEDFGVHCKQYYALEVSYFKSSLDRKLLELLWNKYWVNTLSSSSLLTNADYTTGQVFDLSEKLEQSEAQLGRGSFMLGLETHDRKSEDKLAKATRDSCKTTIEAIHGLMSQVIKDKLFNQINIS
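assay system = purified human Csn5 enzyme expressed in HEK293T cells | amount = 0.24 nM enzyme | buffer or medium = Tris/NaCl/DTT buffer, pH 7.5 | reagent = 10 nM SCFSkp2-Nedd8OG | compound = one concentration, 12.5 µM, 0.25% DMSO | times = 90 min reaction at room temperature | signal = FP | read-out basis = % inhibition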
SUMO1-SIM PPI – modulators of human SUMO1-mediated protein-protein interactions. P63165. 360,000 tested, 0.33% active. inhibition, % at 20 µM. SUMO1 binding to a labelled peptide, TR-FRET, 1 h. AID 602429; in the data active means inhibition above about 37%
Target sequence (P63165 whole entry, looked up): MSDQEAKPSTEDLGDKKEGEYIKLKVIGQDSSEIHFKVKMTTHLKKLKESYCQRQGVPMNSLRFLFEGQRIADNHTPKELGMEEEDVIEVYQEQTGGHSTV
Scp-1 inhibitor – blocks human Scp-1 phosphatase activity. Q9GZU7. 340,000 tested, 0.88% active. Recombinant Scp1, phosphopeptide, malachite green phosphate absorbance. inhibition, % at 20 µM;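 active means inhibition above about 50% at 20 µM, limit read from the data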;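 further: plate controls were DMSO wells with enzyme for no effect and wells lacking enzyme for full effect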
Target sequence (Q9GZU7 76-261 limits assumed): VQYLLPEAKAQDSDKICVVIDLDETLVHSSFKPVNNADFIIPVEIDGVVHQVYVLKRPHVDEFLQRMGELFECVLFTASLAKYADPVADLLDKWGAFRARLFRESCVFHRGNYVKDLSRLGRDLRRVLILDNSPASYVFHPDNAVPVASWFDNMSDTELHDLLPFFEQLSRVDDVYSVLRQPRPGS
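Times: enzyme reaction 45 min at room temperature, colour 5 min, stabilisation 30 min. Material: SCP-1 catalytic fragment, aa 76-261. Medium: Acidic Tris acetate buffer with magnesium and detergent. Signal: colorimetric free-phosphate detection, absorbance 630 nm. Read-out basis: % inhibition of SCP-1 phosphate liberation. Reagent: Phosphorylated 17-residue peptide substrate.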
LMPTP block – blocks human LMPTP phosphatase | recombinant LMPTP-A, OMFP fluorogenic substrate, fluorescence intensity | inhibition, % at 20 µM | 360,000 tested, 0.22% active;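 active means compounds that cut the enzyme signal by at least half of the control window in the single-dose screen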;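 further: plate controls were DMSO wells with enzyme plus substrate for no effect and substrate without enzyme for full effect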
Target sequence (P24666 whole entry, looked up): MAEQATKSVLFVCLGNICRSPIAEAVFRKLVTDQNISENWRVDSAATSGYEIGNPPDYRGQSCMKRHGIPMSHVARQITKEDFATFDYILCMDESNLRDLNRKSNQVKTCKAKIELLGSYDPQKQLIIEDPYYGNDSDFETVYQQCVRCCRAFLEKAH
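Buffer or medium: Bis-Tris pH 6.0, DTT, detergent; Assay system: LMPTP-A enzyme; Quantity: 0.625 nM enzyme; Detection: endpoint fluorescence intensity; Times: 50 min dark incubation at room temperature; Controls: substrate-only low control, DMSO enzyme-plus-substrate high control; Doses: single 20 µM dose; Read-out: percent inhibition versus substrate-only and uninhibited controls; Reagent: 400 µM OMFP.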
Scp1 confirm – Scp-1 (human) inhibition, single-dose confirmed. shares compounds with Scp-1 inhibitor. recombinant SCP-1 catalytic domain, phosphate release, malachite green absorbance. inhibition, % at 20 µM. 2,500 tested, 61% active. AID 540281;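 further: plate controls were DMSO with enzyme for no effect and buffer wells lacking enzyme for full effect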
Scp-1 MG ctr – colorimetric interference in Scp-1 counter-screen | Colorimetric interference counterscreen, malachite green absorbance 630 nm | apparent inhibition (interference), % at 20 µM | shares compounds with Scp-1 inhibitor | 2,500 tested, under 10 active;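 further: compounds added after enzyme reaction finished so only phosphate colour detection is probed; plate controls were DMSO wells with completed Scp-1 reaction for no effect and substrate wells lacking enzyme for full effect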
Scp-1 Tm shift – binds human Scp-1, shifting its melting temperature. Recombinant SCP1, Sypro Orange thermal shift Tm. AID 540329. shares compounds with Scp-1 inhibitor. 1,500 tested, 25% active. thermal shift relative to vanadate control, % at 40 µM;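 active means substances whose mean melting-temperature shift, as a percentage of the reference inhibitor's shift, reaches about 5.3%, limit read from the data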;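 further: 0% = Tm of DMSO wells and 100% = Tm with sodium orthovanadate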
DNMT1 interf DR – shows spectral interference in the DNMT1 beacon assay; shares compounds with DNMT1 inh; molecular beacon fluorescence, spectral interference counter-screen; IC50, µM; 200 tested, under 10 active; AID 602382; call rule not given here
DNMT1 confirm – DNMT1 inhibition confirmation, single concentration. inhibition, % at 10 µM. AID 602385. 2,300 tested, 8% active. DNMT1 molecular beacon HinP1I cleavage, fluorescence. shares compounds with DNMT1 inh;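 active means average inhibition of at least 30% in the single-concentration confirmation test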
Beacon interf – shows spectral interference in the DNMT1 beacon assay | AID 602387 | 2,300 tested, 1% active | DNMT1 molecular beacon spectral interference counterscreen, fluorescence 485/520 | shares compounds with DNMT1 inh | activation (fluorescence interference), % at 10 µM;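 active means activation of at least 30% at 10 µM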;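 further: DNMT1 catalytic domain with a HinP1I cleavage step and a FAM/dabcyl DNA beacon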
STEP conf – confirmation of human STEP phosphatase inhibitors | AID 623866 | 520 tested, 32% active | recombinant STEP, OMFP fluorogenic substrate, fluorescence | inhibition, % at 20 µM | shares compounds with STEP block; call rule not given here;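 further: 0% = enzyme with substrate plus DMSO and 100% = substrate without enzyme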
CSN deneddyl val – Csn5 (human) deneddylation inhibition, single-concentration validation | shares compounds with CSN inh | Csn5 deneddylation of SCF-Nedd8OG, fluorescence polarization, 90 min | inhibition, % at 16.6 µM | 540 tested, 62% active | AID 720654; in the data active means inhibition above about 50%;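 further: 0% = DMSO with enzyme and 100% = no enzyme wells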
MMP2 cntr CSN – blocks human MMP-2 in a CSN deneddylation counter-screen. inhibition, % at 16.6 µM. 540 tested, 33% active. shares compounds with CSN inh. AID 720655. recombinant MMP-2, FRET substrate fluorescence, 60 min;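 active means corrected plate-normalized z-score of 5 or more, or -5 or less, or inhibition of 15% or more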;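 further: plate controls were DMSO wells with enzyme for no effect and buffer wells lacking MMP-2 for full effect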
Thrombin counter – blocks bovine thrombin in a CSN deneddylation counter-screen; 540 tested, 49% active; shares compounds with CSN inh; bovine thrombin cleavage of Ub4-pepOG, fluorescence polarization; inhibition, % at 16.6 µM;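 active means inhibition at or above a set limit, with a fluorescence interference ratio between 0.5 and a set maximum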
* = called active by the depositor; . = not tested or not shown.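 How the source made its calls, unless noted: active means inhibition of at least 30% at 20 µM; inactive means the rest.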

SMILES	DNMT1 inh	STEP block	CSN inh	SUMO1-SIM PPI	Scp-1 inhibitor	LMPTP block	DNMT1 confirm	Beacon interf	others
CC1=C(C(=O)OC(C)C)C(c2ccc(Cl)cc2)n2c(s/c(=C\c3ccc(OCC(=O)O)cc3)c2=O)=N1 (stereo not drawn)	85.7*	10.7	83.8*	97.0*	56.5*	11.8	.	.	Scp1 confirm=49.5*;Scp-1 MG ctr=-22.2;Scp-1 Tm shift=4.3;STEP conf=51.6*;CSN deneddyl val=-1.8;MMP2 cntr CSN=-1.1;Thrombin counter=11.8
O=c1c2c3c(sc2[nH]c(=S)n1Cc1ccco1)CCC3	83.1*	26.2	44.5*	43.4*	26.8	12.8	6.0	1.2	CSN deneddyl val=91.9*;MMP2 cntr CSN=34.0*;Thrombin counter=-2.3
CC(CNc1ccccc1O)C(=O)O (stereo not drawn)	63.6*	-1.4	2.2	-3.2	73.1*	-1.1	1.7	0.0	Scp1 confirm=43.4*;Scp-1 MG ctr=-16.9;Scp-1 Tm shift=-2.7
COc1cccc(OC)c1OCC(=O)Nc1ccc(S(=O)(=O)N2CCCC2)cc1	2.4	3.7	1.8	1.1	-10.2	1.1	.	.
Cc1ccc(C)c(S(=O)(=O)Nc2ccc3oc(C)c(C(=O)O)c3c2)c1	82.6*	63.9*	40.1*	50.7*	70.5*	23.3	15.7	-1.0	Scp1 confirm=64.5*;Scp-1 MG ctr=-13.4;Scp-1 Tm shift=12.4*;CSN deneddyl val=52.8;MMP2 cntr CSN=12.2;Thrombin counter=7.0
O=C(COc1cccc2cccnc12)N1CCc2ccccc21	1.0	0.9	4.8	19.5	-3.1	-0.9	.	.
Cc1cc(C)cc(OCC(=O)OCC(=O)Nc2c(C)n(C)n(-c3ccccc3)c2=O)c1	2.6	-2.5	-10.0	-3.0	8.5	-1.0	.	.
O=c1oc2ccccc2c(N2CCCC2)c1[N+](=O)[O-]	5.3	-0.5	6.1	-0.4	-0.6	-0.3	.	.
O=C(Nc1cccc(-c2nc3ncccc3o2)c1)c1sc2cc(Cl)ccc2c1Cl	16.1	89.9*	22.1	4.1	94.9*	50.6*	.	.	Scp1 confirm=57.1*;Scp-1 MG ctr=-12.3;Scp-1 Tm shift=-12.5;STEP conf=-0.4
COc1cccc(C(NC(C)=O)c2nc(-c3ccc(F)cc3OC)cs2)c1 (stereo not drawn)	-2.3	-1.6	0.1	-1.9	.	-0.4	.	.
Cc1ccc(NC(=O)CCC(=O)Nc2nnc(C3CCCCC3)s2)cc1	1.6	9.2	-1.4	4.1	8.8	-2.3	.	.
Cc1c(C)n(C(=O)CSc2nc3ccccc3[nH]2)c2ccccc12	99.8*	83.7*	29.2	1.0	98.4*	15.0	13.4	-2.3	Scp1 confirm=60.4*;Scp-1 MG ctr=-7.9;Scp-1 Tm shift=5.8*;STEP conf=52.2*
COc1ccc(-n2c(SCC(=O)N(C)C3CCS(=O)(=O)C3)nc3ccc(O)cc3c2=O)cc1OC (stereo not drawn)	0.8	-2.5	3.3	1.2	-12.4	1.4	.	.
COc1ccccc1CN1CCN(Cc2nc(Cc3ccccc3)no2)CC1	0.8	-1.1	4.9	1.9	2.7	1.6	.	.
CC(C)NC(=O)CC1OC(=O)c2ccccc21 (stereo not drawn)	-1.0	2.4	5.5	-3.1	-9.4	-0.7	.	.
Cc1ccc(NC(=O)CSc2n[nH]c(-c3ccco3)n2)c(C)c1	-0.3	-2.5	-0.2	6.6	5.8	-0.4	.	.
N#Cc1ccccc1CN1C(=O)S/C(=C/c2cccn2-c2ccc(C(=O)O)cc2)C1=O	106.0*	11.8	29.1	-13.1	92.2*	14.1	3.9	0.6	Scp1 confirm=62.9*;Scp-1 MG ctr=-20.8;Scp-1 Tm shift=-2.5
O=C(c1ccc2c(=O)n3c(nc2c1)CCCCC3)N1CCN(c2cccc(Cl)c2)CC1	1.2	-1.5	-4.7	4.3	-8.5	-0.4	.	.
COc1ccc(S(=O)(=O)N2CCN(C(=O)c3cc4c(s3)CCC4)CC2)cc1	99.9*	36.4	38.5	32.4	84.3*	56.9*	39.9*	0.3	Scp1 confirm=67.9*;Scp-1 MG ctr=-17.5;Scp-1 Tm shift=5.1;DNMT1 interf DR=>99
COc1ccc(-c2csc(/C(C#N)=C\c3ccc(OC)c([N+](=O)[O-])c3)n2)cc1	3.6	-0.5	-7.6	-1.4	-12.9	-0.1	.	.
Cc1csc2nc(NC(=O)c3ccccc3)sc(=O)c12	23.7	79.3*	5.4	-7.2	87.2*	56.7*	.	.	Scp1 confirm=69.8*;Scp-1 MG ctr=-15.3;Scp-1 Tm shift=-7.6;STEP conf=15.6
CCOc1cc(/C=N/N=C2/NC(=O)C(CC(=O)O)S2)ccc1OCc1ccc(Cl)cc1Cl (stereo not drawn)	8.0	63.6*	3.4	11.5	74.7*	84.2*	.	.	Scp1 confirm=65.1*;Scp-1 MG ctr=-15.6;Scp-1 Tm shift=-2.0;STEP conf=12.9*
CN(CCC#N)C(=O)COC(=O)c1c2c(nc3ccccc13)/C(=C\c1ccco1)CC2	77.1*	36.7	40.7	57.3*	84.4*	67.3*	7.5	6.5	Scp1 confirm=53.5*;Scp-1 MG ctr=-11.5;Scp-1 Tm shift=10.3*
Cc1nn(Cc2ccc(Cl)c(Cl)c2)c(C)c1NC(=O)c1cc(-c2ccc3c(c2)OCO3)on1	76.2*	0.7	5.3	0.0	2.8	4.4	3.3	-1.9
COc1c(O)cc2c(c1O)[C@@H]1OC(CO)C(O)C(O)[C@H]1OC2=O (stereo partly drawn)	-1.0	-1.6	-1.4	0.9	-0.7	-0.4	.	.	Scp1 confirm=-7.4;Scp-1 MG ctr=-5.2
COc1ccc2c(c1)c(=O)oc1cc(OCC(=O)N3CCc4ccccc4C3)ccc12	104.9*	27.2	30.8	24.0	81.3*	62.1*	17.1	-1.9	Scp1 confirm=68.5*;Scp-1 MG ctr=-18.9;Scp-1 Tm shift=-6.2
COC(=O)Cc1ccc(NC(=S)NNC(=O)C2CC2)cc1	-3.5	-2.2	-0.8	1.3	3.8	-1.1	.	.

Assay outcomes: PubChem BioAssay, Sanford-Burnham Center for Chemical Genomics
